Experimental data taken from ChEMBL document CHEMBL2390929, “New nitric oxide donating 1,2,4-triazole/oxime hybrids: synthesis, investigation of anti-inflammatory, ulceroginic liability and antiproliferative activities” (Bioorg Med Chem, 2013).

Key:
T47D = assay: Cytotoxicity against human T47D cells assessed as cell growth at 10^-5 M after 48 hrs by SRB assay; format: functional; details: read-out: Activity
Method in brief: (§1)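 NCI-60 one-dose screen across nine tumour subpanels. Each agent added once at 10^-5 M, cultures incubated 48 h. Endpoint is sulforhodamine B protein staining read spectrophotometrically. Output is percent growth of treated cells relative to untreated controls.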

Hs-578T = assay: Cytotoxicity against human Hs578T cells assessed as cell growth at 10^-5 M after 48 hrs by SRB assay; format: functional; details: read-out: Activity
Method in brief: (§2)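 NCI 60-cell-line primary one-dose screen across nine tumour subpanels. Compound added at a single concentration of 10^-5 M and cultures incubated 48 h. Endpoint was sulforhodamine B protein staining read spectrophotometrically, with growth expressed as percent of untreated control cells.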

PC-3 = assay: Cytotoxicity against human PC3 cells assessed as cell growth at 10^-5 M after 48 hrs by SRB assay; format: functional; details: PC-3, 48 h, read-out: Activity; method in brief: as §2
RXF 393 = assay: Cytotoxicity against human RXF393 cells assessed as cell growth at 10^-5 M after 48 hrs by SRB assay; format: functional; details: RXF 393, 48 h, read-out: Activity; method in brief: as §2
A498 = assay: Cytotoxicity against human A498 cells assessed as cell growth at 10^-5 M after 48 hrs by SRB assay; format: functional; details: A498, 48 h, read-out: Activity; method in brief: as §2
OVCAR-5 = assay: Cytotoxicity against human OVCAR5 cells assessed as cell growth at 10^-5 M after 48 hrs by SRB assay; format: functional; details: OVCAR-5, 48 h, read-out: Activity; method in brief: as §2
OVCAR-3 = assay: Cytotoxicity against human OVCAR3 cells assessed as cell growth at 10^-5 M after 48 hrs by SRB assay; format: functional; details: OVCAR-3, 48 h, read-out: Activity; method in brief: as §2
UACC-257 = assay: Cytotoxicity against human UACC257 cells assessed as cell growth at 10^-5 M after 48 hrs by SRB assay; format: functional; details: UACC-257, 48 h, read-out: Activity; method in brief: as §1
SK-MEL-5 = assay: Cytotoxicity against human SK-MEL-5 cells assessed as cell growth at 10^-5 M after 48 hrs by SRB assay; format: functional; details: SK-MEL-5, 48 h, read-out: Activity; method in brief: as §1
SK-MEL-2 = assay: Cytotoxicity against human SK-MEL-2 cells assessed as cell growth at 10^-5 M after 48 hrs by SRB assay; format: functional; details: SK-MEL-2, 48 h, read-out: Activity; method in brief: as §2
MDA-MB-435 = assay: Cytotoxicity against human MDA-MB-435 cells assessed as cell growth at 10^-5 M after 48 hrs by SRB assay; format: functional; details: MDA-MB-435, 48 h, read-out: Activity; method in brief: as §2
LOX IMVI = assay: Cytotoxicity against human LOXIMVI cells assessed as cell growth at 10^-5 M after 48 hrs by SRB assay; format: functional; details: read-out: Activity; method in brief: as §2
SF-539 = assay: Cytotoxicity against human SF539 cells assessed as cell growth at 10^-5 M after 48 hrs by SRB assay; format: functional; details: SF-539, 48 h, read-out: Activity; method in brief: as §2
SW-620 = assay: Cytotoxicity against human SW620 cells assessed as cell growth at 10^-5 M after 48 hrs by SRB assay; format: functional; details: SW-620, 48 h, read-out: Activity; method in brief: as §1
KM12 = assay: Cytotoxicity against human KM12 cells assessed as cell growth at 10^-5 M after 48 hrs by SRB assay; format: functional; details: KM12, 48 h, read-out: Activity; method in brief: as §2
HCT-15 = assay: Cytotoxicity against human HCT15 cells assessed as cell growth at 10^-5 M after 48 hrs by SRB assay; format: functional; details: HCT-15, 48 h, read-out: Activity; method in brief: as §2
HCT-116 = assay: Cytotoxicity against human HCT116 cells assessed as cell growth at 10^-5 M after 48 hrs by SRB assay; format: functional; details: HCT-116, 48 h, read-out: Activity; method in brief: as §2
COLO 205 = assay: Cytotoxicity against human COLO205 cells assessed as cell growth at 10^-5 M after 48 hrs by SRB assay; format: functional; details: COLO 205, 48 h, read-out: Activity; method in brief: as §2
NCI-H23 = assay: Cytotoxicity against human NCI-H23 cells assessed as cell growth at 10^-5 M after 48 hrs by SRB assay; format: functional; details: NCI-H23, 48 h, read-out: Activity; method in brief: as §2
NCI-H226 = assay: Cytotoxicity against human NCI-H226 cells assessed as cell growth at 10^-5 M after 48 hrs by SRB assay; format: functional; details: NCI-H226, 48 h, read-out: Activity; method in brief: as §2
HOP-92 = assay: Cytotoxicity against human HOP92 cells assessed as cell growth at 10^-5 M after 48 hrs by SRB assay; format: functional; details: HOP-92, 48 h, read-out: Activity; method in brief: as §2
A549 = assay: Cytotoxicity against human A549 cells assessed as cell growth at 10^-5 M after 48 hrs by SRB assay; format: functional; details: A549, 48 h, read-out: Activity; method in brief: as §2
Rattus norvegicus [1] = assay: Gastrointestinal toxicity in albino rat assessed as ulcer index at 0.28 mmol/kg, po (reference value: 0.60 +/- 0.05); format: organism-based; details: in vivo
Rattus norvegicus [2] = assay: Antiinflammatory activity in albino rat assessed as inhibition of carrageenan-induced paw edema at 0.28 mmol/kg, po after 5 hrs relative to control; format: functional
Method in brief: (§3)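 Adult male albino rats (120–140 g), four per group, fasted 24 h with water allowed. Test agent suspended in 0.5% w/v aqueous CMC and given orally at 0.28 mmol/kg; controls received CMC alone. After 30 min, 0.1 mL fresh 1% carrageenan in saline was injected subplantar into the right hind paw and saline into the left. Paw thickness was measured by Vernier caliper; % inhibition = [(VR−VL)control − (VR−VL)treated]/(VR−VL)control ×100. Mean ± SEM, one-way ANOVA.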

Rattus norvegicus [3] = assay: Antiinflammatory activity in albino rat assessed as inhibition of carrageenan-induced paw edema at 0.28 mmol/kg, po after 4 hrs relative to control; format: functional; method in brief: as §3
Rattus norvegicus [4] = assay: Antiinflammatory activity in albino rat assessed as inhibition of carrageenan-induced paw edema at 0.28 mmol/kg, po after 1 hr relative to control; format: functional; method in brief: as §3
[5] = Induction of nitric oxide release in phosphate buffer at pH 7.4 at 0.1 mM after 4 hrs by Griess method in presence of 0.5 mM of N-acetylcysteine; format: physicochemical; details: pH 7.4, 4 h, 100 µM
Method in brief: (§4)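 Compound in DMF diluted to final 10^-4 M in 1:1 50 mM phosphate buffer pH 7.4/MeOH with 5×10^-4 M N-acetylcysteine, 37 °C. Aliquot mixed with Griess reagent, 10 min at room temperature, A546 read. Nitrite quantified against sodium nitrite standards (10–80 nmol/mL); NO expressed as mol/mol. n = 4 reaction mixtures per compound.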

[6] = Induction of nitric oxide release in phosphate buffer at pH 7.4 at 0.1 mM after 2 hrs by Griess method in presence of 0.5 mM of N-acetylcysteine; format: physicochemical; details: pH 7.4, 2 h, 100 µM; method in brief: as §4
[7] = Induction of nitric oxide release in phosphate buffer at pH 7.4 at 0.1 mM after 3 hrs by Griess method in presence of 0.5 mM of N-acetylcysteine; format: physicochemical; details: pH 7.4, 3 h, 100 µM; method in brief: as §4
[8] = Induction of nitric oxide release in phosphate buffer at pH 7.4 at 0.1 mM after 1 hr by Griess method in presence of 0.5 mM of N-acetylcysteine; format: physicochemical; details: pH 7.4, 1 h, 100 µM; method in brief: as §4

SMILES	growth at 10 µM (T47D) [%]	growth at 10 µM (Hs-578T) [%]	growth at 10 µM (PC-3) [%]	growth at 10 µM (RXF 393) [%]	growth at 10 µM (A498) [%]	growth at 10 µM (OVCAR-5) [%]	growth at 10 µM (OVCAR-3) [%]	growth at 10 µM (UACC-257) [%]	growth at 10 µM (SK-MEL-5) [%]	growth at 10 µM (SK-MEL-2) [%]	growth at 10 µM (MDA-MB-435) [%]	growth at 10 µM (LOX IMVI) [%]	growth at 10 µM (SF-539) [%]	growth at 10 µM (SW-620) [%]	growth at 10 µM (KM12) [%]	growth at 10 µM (HCT-15) [%]	growth at 10 µM (HCT-116) [%]	growth at 10 µM (COLO 205) [%]	growth at 10 µM (NCI-H23) [%]	growth at 10 µM (NCI-H226) [%]	further results
COc1cc(-c2nnc(SC/C(=N/O)c3ccccc3)n2-c2ccccc2)cc(OC)c1OC	88.8	103	92.1	105	98.4	115	114	102	84.6	98.3	104	91.7	102	114	108	99.1	92.7	108	92.5	94.1	growth at 10 µM (HOP-92): 81.2%; growth at 10 µM (A549): 94.7%; UI (Rattus norvegicus [1]): 5.52; inhibition in vivo at 280 µmol/kg (Rattus norvegicus [2]): 68%; inhibition in vivo at 280 µmol/kg (Rattus norvegicus [3]): 76%; inhibition in vivo at 280 µmol/kg (Rattus norvegicus [4]): 61%; Activity [5]: 0.14 mol/mol; Activity [6]: 0.11 mol/mol; Activity [7]: 0.12 mol/mol; Activity [8]: 0.07 mol/mol
C=CCn1c(SC/C(=N\O)c2ccccc2)nnc1-c1ccc(OC)c(OC)c1	90.4	97.3	96.5	117	97.4	107	110	102	101	100	105	88.2	95.6	104	106	99	112	106	91.5	103	growth at 10 µM (HOP-92): 81.9%; growth at 10 µM (A549): 98.1%; UI (Rattus norvegicus [1]): 1.82; inhibition in vivo at 280 µmol/kg (Rattus norvegicus [2]): 69%; inhibition in vivo at 280 µmol/kg (Rattus norvegicus [3]): 78%; inhibition in vivo at 280 µmol/kg (Rattus norvegicus [4]): 53%; Activity [5]: 0.17 mol/mol; Activity [6]: 0.15 mol/mol; Activity [7]: 0.17 mol/mol; Activity [8]: 0.09 mol/mol
CCn1c(SC/C(=N/O)c2ccccc2)nnc1-c1ccccc1	120	101	81.2	117	69.3	96.8	121	104	100	108	105	104	93.7	98.7	110	101	101	115	103	108	growth at 10 µM (HOP-92): 62.5%; growth at 10 µM (A549): 101%; UI (Rattus norvegicus [1]): 1.78; inhibition in vivo at 280 µmol/kg (Rattus norvegicus [2]): 71%; inhibition in vivo at 280 µmol/kg (Rattus norvegicus [3]): 73%; inhibition in vivo at 280 µmol/kg (Rattus norvegicus [4]): 65%; Activity [5]: 0.13 mol/mol; Activity [6]: 0.08 mol/mol; Activity [7]: 0.12 mol/mol; Activity [8]: 0.06 mol/mol
